Reference: PMC3850770 (Chemical research in toxicology, 2012)

Columns and labels:
[1] = target: T1, P450 2W1 (Homo sapiens, UniProt Q8TAV3); experiment: Steady-state kinetics of P450 2W1-catalyzed oxidation; format: in vitro ADME
T1 sequence (Q8TAV3 23-490): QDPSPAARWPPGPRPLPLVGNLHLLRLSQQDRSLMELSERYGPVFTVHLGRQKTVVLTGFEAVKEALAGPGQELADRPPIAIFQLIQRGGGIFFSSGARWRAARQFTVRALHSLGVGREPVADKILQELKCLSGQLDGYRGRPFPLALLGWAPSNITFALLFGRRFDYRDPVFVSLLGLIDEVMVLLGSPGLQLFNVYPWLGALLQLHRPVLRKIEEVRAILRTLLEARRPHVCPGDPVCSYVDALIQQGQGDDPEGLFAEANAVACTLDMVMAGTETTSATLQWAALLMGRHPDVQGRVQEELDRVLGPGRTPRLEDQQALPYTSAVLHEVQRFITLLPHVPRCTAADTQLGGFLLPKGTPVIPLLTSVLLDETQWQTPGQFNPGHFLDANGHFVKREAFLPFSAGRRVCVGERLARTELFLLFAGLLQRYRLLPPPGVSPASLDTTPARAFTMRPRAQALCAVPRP
Procedure, shortened: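 Same P450 and NADPH-generating levels as qualitative incubations, in 0.10 M phosphate, pH 7.4. Substrate 0–200 μM, in duplicate, at 37 °C. With 2W1: 10 min (dimethoxyphenyl substrate) or 15 min (aminophenyl substrate); with 1A1: 15 and 25 min respectively. CH2Cl2 quench, benzothiazole internal standard added, extract quantified by HPLC-UV. Km and kcat from nonlinear regression.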

[2] = target: T1, P450 2W1; experiment: Preliminary incubation with P450 2W1, products by HPLC-UV; format: in vitro ADME; conditions: recombinant human P450 2W1
Procedure, shortened: (§1)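 Recombinant human P450 at 0.3–0.8 μM, either in E. coli membranes or purified and reconstituted with 2-fold excess NADPH-P450 reductase plus 30 μM DLPC. Substrate 100 μM with NADPH-generating system in 0.10 M potassium phosphate, pH 7.4; 37 °C for 30–60 min. Extracted into 2 volumes CH2Cl2, residue taken up in CH3CN. Read by C18 HPLC with photodiode-array UV, acetonitrile/water gradient containing 0.5% formic acid.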

[3] = target: T2, P450 2S1 (Homo sapiens, UniProt Q96SQ9); experiment: Preliminary incubation with P450 2S1, products by HPLC-UV; format: in vitro ADME; conditions: recombinant human P450 2S1
T2 sequence (Q96SQ9 1-504): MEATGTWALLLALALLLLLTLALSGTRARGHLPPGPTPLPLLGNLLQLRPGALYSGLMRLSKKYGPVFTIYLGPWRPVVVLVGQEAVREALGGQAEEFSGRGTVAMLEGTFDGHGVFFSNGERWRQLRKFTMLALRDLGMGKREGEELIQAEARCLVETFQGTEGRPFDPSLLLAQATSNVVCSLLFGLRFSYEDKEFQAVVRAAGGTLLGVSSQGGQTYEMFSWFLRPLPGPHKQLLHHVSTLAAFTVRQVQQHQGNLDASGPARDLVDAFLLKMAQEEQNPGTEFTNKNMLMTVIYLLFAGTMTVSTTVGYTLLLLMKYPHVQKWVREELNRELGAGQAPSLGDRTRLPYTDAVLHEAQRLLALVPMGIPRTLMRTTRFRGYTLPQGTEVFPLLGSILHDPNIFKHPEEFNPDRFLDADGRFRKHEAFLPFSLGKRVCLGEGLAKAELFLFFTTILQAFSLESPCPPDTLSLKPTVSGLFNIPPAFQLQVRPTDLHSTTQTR
Procedure, shortened: as §1

[4] = system: P450 2W1, P450 1A1, or human liver microsomes; experiment: GSH adduct formation from oxidation products; format: in vitro ADME; conditions: 5 mM GSH, 100 μM substrate, LC-MS
Procedure, shortened: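 P450 2W1 or 1A1 in E. coli membranes, or human liver microsomes pooled from ten donors, at 0.50 μM with 100 μM substrate, 5 mM GSH and 4 μg mL−1 catalase. Incubated 12–15 h at 37 °C, stopped with 2 volumes CH3CN; supernatant analysed by ESI+ LC-MS.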

[5] = system: colon, lung, and breast cancer cell lines; conditions: ref [19]; cited from earlier work
[6] = target: T3, P450 1A1 (Homo sapiens, UniProt P04798); experiment: Steady-state kinetics of P450 1A1-catalyzed oxidation; format: in vitro ADME; conditions: oxidation of 5F 203 to form 8a
T3 sequence (P04798 1-512): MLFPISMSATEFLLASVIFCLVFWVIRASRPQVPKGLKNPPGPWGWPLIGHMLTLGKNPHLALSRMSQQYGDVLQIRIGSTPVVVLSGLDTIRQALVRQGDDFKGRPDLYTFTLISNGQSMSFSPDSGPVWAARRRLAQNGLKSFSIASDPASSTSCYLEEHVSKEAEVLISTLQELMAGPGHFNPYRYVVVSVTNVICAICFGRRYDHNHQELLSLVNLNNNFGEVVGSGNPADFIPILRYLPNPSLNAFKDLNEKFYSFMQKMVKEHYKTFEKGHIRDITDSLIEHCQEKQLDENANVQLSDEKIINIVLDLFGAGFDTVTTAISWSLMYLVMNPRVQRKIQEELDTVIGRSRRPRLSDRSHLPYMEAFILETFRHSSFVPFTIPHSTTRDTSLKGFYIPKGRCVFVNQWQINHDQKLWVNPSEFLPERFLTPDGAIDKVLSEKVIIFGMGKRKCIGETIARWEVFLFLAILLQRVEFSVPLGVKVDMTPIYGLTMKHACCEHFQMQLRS

[7] = system: MCF-7 cells; conditions: ref [12], [13]; cited from earlier work
[8] = system: MDA 468 cells; conditions: ref [12], [13]; cited from earlier work
[9] = system: IGROV-1 cells; conditions: ref [12], [13]; cited from earlier work
[10] = system: dGuo; experiment: dGuo adduct formation with synthetic 10; conditions: after Ac2O activation, 37 °C under argon 2 h, LC-MS m/z 524
[11] = Solubility in organic solvents; format: physicochemical; conditions: in CHCl3 and CH3OH
[12] = substrate: COc1ccc(-c2nc3cc(F)ccc3s2)cc1OC; experiment: Steady-state kinetics of P450 1A1-catalyzed oxidation; format: in vitro ADME, human; conditions: other: P450 1A1, substrate GW 610, product 4c; pH 7.4; 37.0 °C
[13] = substrate: Cc1cc(-c2nc3cc(F)ccc3s2)ccc1N; experiment: as above; format: in vitro ADME, human; conditions: pH 7.4, 37.0 °C
[14] = other: P450 1A1, substrate 5F 203, product 8a
[15] = other: P450 1A1, substrate 5F 203, product 8b

Question: Which results are given for `COc1ccc(-c2nc3cc(F)ccc3s2)cc1OC` [GW 610, 5-Fluoro-2-(3,4-dimethoxyphenyl)-benzothiazole]?
Answer: kcat ([1]; P450 2W1, substrate GW 610, product 4c): 0.0633 ± 0.0067 s⁻¹; efficiency of P450 2W1 relative to P450 1A1 ([1]; formation of 4c from GW 610): 5 fold; Km at 10 min ([1]; human, pH 7.4, Km, P450 2W1, substrate GW 610, product 4c): 22 ± 7 µM; product formation on incubation with P450 2W1 [2]: Products were formed; product formation on incubation with P450 2S1 [3]: no products were observed; GSH conjugate formation [4]: detected; GI50 [5]: < 0.1 nM

Question: For `Cc1cc(-c2nc3cc(F)ccc3s2)ccc1N` [5F 203, 2-(4-Amino-3-methylphenyl)-5-fluorobenzothiazole], which kcat ([1]; P450 2W1, substrate 5F 203, product 8a) is on record?
Answer: 0.0158 ± 0.0017 s⁻¹

Question: And the kcat ([1]; P450 2W1, substrate 5F 203, product 10)?
Answer: 0.00933 ± 0.001 s⁻¹

Question: What about the Km at 15 min ([1]; human, pH 7.4, Km, P450 2W1, substrate 5F 203, product 8a) of the same molecule?
Answer: 31 ± 11 µM

Question: And the Km at 15 min ([1]; human, pH 7.4, Km, P450 2W1, substrate 5F 203, product 10)?
Answer: 35 ± 12 µM

Question: What about the “efficiency of P450 1A1 relative to P450 2W1” value [6] of the same molecule?
Answer: ~ 2 fold

Question: What about the “product formation on incubation with P450 2W1” value [2] of the same molecule?
Answer: Products were formed

Question: What about the “product formation on incubation with P450 2S1” value [3] of the same molecule?
Answer: no products were observed

Question: And the GSH conjugate formation [4]?
Answer: detected

Question: What about the GI50 [7] of the same molecule?
Answer: < 1 nM

Question: And the GI50 [8]?
Answer: < 1 nM

Question: And the GI50 [9]?
Answer: < 1 nM

Question: With `c1ccc(-c2nc3ccccc3s2)cc1` [2-phenylbenzothiazole, reference compound] as the molecule, how does the “product formation on incubation with P450 2W1” value [2] read?
Answer: No products were observed

Question: And the “product formation on incubation with P450 2S1” value [3]?
Answer: No products were observed

Question: For `Cc1cc(-c2nc3cc(F)ccc3s2)ccc1NO` [compound 10, 2-(4-Hydroxylamino-3-methylphenyl)-5-fluorobenzothiazole], which dGuo adduct formation [10] is on record?
Answer: consistent with a dGuo adduct of compound 10

Question: And the solubility [11]?
Answer: very poor

B1: P450 1A1 (Homo sapiens) (protein)
chain: MLFPISMSATEFLLASVIFCLVFWVIRASRPQVPKGLKNPPGPWGWPLIGHMLTLGKNPHLALSRMSQQYGDVLQIRIGSTPVVVLSGLDTIRQALVRQGDDFKGRPDLYTFTLISNGQSMSFSPDSGPVWAARRRLAQNGLKSFSIASDPASSTSCYLEEHVSKEAEVLISTLQELMAGPGHFNPYRYVVVSVTNVICAICFGRRYDHNHQELLSLVNLNNNFGEVVGSGNPADFIPILRYLPNPSLNAFKDLNEKFYSFMQKMVKEHYKTFEKGHIRDITDSLIEHCQEKQLDENANVQLSDEKIINIVLDLFGAGFDTVTTAISWSLMYLVMNPRVQRKIQEELDTVIGRSRRPRLSDRSHLPYMEAFILETFRHSSFVPFTIPHSTTRDTSLKGFYIPKGRCVFVNQWQINHDQKLWVNPSEFLPERFLTPDGAIDKVLSEKVIIFGMGKRKCIGETIARWEVFLFLAILLQRVEFSVPLGVKVDMTPIYGLTMKHACCEHFQMQLRS
Question: Which results are given for B1?
Answer: Km [12]: 10 ± 3 µM; kcat [12]: 0.00617 ± 0.0005 s⁻¹; kcat/Km [12]: 600 ± 167 M⁻¹ s⁻¹; Km [13, 14]: 32 ± 9 µM; kcat [13, 14]: 0.0283 ± 0.00333 s⁻¹; kcat/Km [13, 14]: 900 ± 333 M⁻¹ s⁻¹; Km [13, 15]: 29 ± 8 µM; kcat [13, 15]: 0.0517 ± 0.005 s⁻¹; kcat/Km [13, 15]: 1830 ± 500 M⁻¹ s⁻¹
